# Calls of active or inactive are those of the source.
# Key:
# Mus musculus [1] = test: Antinociceptive activity in i.t dosed LPS-induced ICR-CD1 mouse thermal hyperalgesia model assessed as withdrawal latency for radiant heat by tail flick assay relative to TAK-220 and N-((4aS,7S,7aR,12bS)-4a,9-Dihydroxy-3-methyl-2,3,4,4a,5,6,7,7a-octahydro-1H-4,12-methanobenzofuro[3,2-e][…]-7-yl)-2-((3,7,17-trioxo-5-oxa-2,8,16-triazaoctadecan-18-yl)oxy)acetamide combination; type: functional
# Mus musculus [2] = test: Antinociceptive activity in i.t dosed normal ICR-CD1 mouse assessed as withdrawal latency for radiant heat by tail flick assay; type: functional
# How it was run: (§1)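 Male ICR-CD1 mice (17–25 g); LPS groups given LPS 1 mg/kg i.p. 24 h before testing, others untreated. Compound dissolved in 5% DMSO, diluted to <1% DMSO, given i.t. or i.c.v. in 5 µl to conscious mice. Radiant-heat tail flick, latency before and at peak time after drug, 10 s cut-off; %MPE = (test−control)/(10−control)×100. At least three groups of 8–10 mice per dose–response curve, each mouse used once.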
# Mus musculus [3] = test: Toxicity in i.t dosed ICR-CD1 mouse at ED50 after 24 hrs; type: organism-based; conditions: in vivo, icv_or_intrathecal
# How it was run: (§2)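 Acute tolerance in male ICR-CD1 mice, either untreated or given LPS 1 mg/kg i.p. 24 h before testing. The ED80–90 dose is given i.t. or i.c.v. (5 µl, <1% DMSO) on day 1. The same dose is given again 24 h later to the same mouse and retested by radiant-heat tail flick (10 s cut-off, %MPE).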
# Mus musculus [4] = test: Selectivity ratio of ED50 for antinociceptive activity in i.c.v dosed LPS-induced ICR-CD1 mouse thermal hyperalgesia model to ED50 for i.t dosed LPS-induced ICR-CD1 mouse thermal hyperalgesia model; type: functional
# How it was run: (§3)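 Ratios compare i.c.v. with i.t. dosing, or untreated mice with LPS-pretreated mice (1 mg/kg i.p., 24 h). All mice are male ICR-CD1.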
# Mus musculus [5] = test: Antinociceptive activity in i.t dosed LPS-induced ICR-CD1 mouse thermal hyperalgesia model assessed as withdrawal latency for radiant heat by tail flick assay; type: functional; how it was run: as §1
# Mus musculus [6] = organism: Mus musculus; test: Antinociceptive activity in LPS-induced ICR-CD1 mouse thermal hyperalgesia model assessed as withdrawal latency for radiant heat at 1000 pmol i.c.v by tail flick assay; type: functional; how it was run: as §1
# Mus musculus [7] = test: Antinociceptive activity in normal ICR-CD1 mouse assessed as withdrawal latency for radiant heat at 1000 pmol, icv by tail flick assay; type: functional; how it was run: as §1
# Mus musculus [8] = test: Antinociceptive activity in i.t dosed LPS-induced ICR-CD1 mouse thermal hyperalgesia model assessed as withdrawal latency for radiant heat at ED50 after 24 hrs by tail flick assay; type: functional; how it was run: as §2
# Mus musculus [9] = test: Selectivity ratio of ED50 for antinociceptive activity in i.c.v dosed ICR-CD1 mouse to ED50 for i.t dosed ICR-CD1 mouse; type: functional; how it was run: as §3
# Mus musculus [10] = test: Antinociceptive activity in i.t dosed LPS-induced ICR-CD1 mouse thermal hyperalgesia model assessed as withdrawal latency for radiant heat by tail flick assay relative to morphine; type: functional
# Mus musculus [11] = test: Antinociceptive activity in normal ICR-CD1 mouse assessed as withdrawal latency for radiant heat at 500 pmol, icv by tail flick assay; type: functional; how it was run: as §1
# Mus musculus [12] = test: Antinociceptive activity in i.t dosed LPS-induced ICR-CD1 mouse thermal hyperalgesia model assessed as withdrawal latency for radiant heat at ED50 by tail flick assay in presence of 45 mg/kg, ip minocycline; type: functional, organism-based
# How it was run: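 Male ICR-CD1 mice get LPS 1 mg/kg i.p. and 24 h later minocycline HCl 45 mg/kg i.p. in distilled water. Test compound is given i.t. 4 h after minocycline. Antinociception is read by radiant-heat tail flick (10 s cut-off) as %MPE. The ED50 comes from a dose–response curve, groups of n=8.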
# Mus musculus [13] = test: Toxicity in i.t dosed LPS-induced ICR-CD1 mouse thermal hyperalgesia model at ED50 after 24 hrs; type: organism-based; conditions: in vivo, icv_or_intrathecal; how it was run: as §2
# Mus musculus [14] = organism: Mus musculus; test: Antinociceptive activity in LPS-induced ICR-CD1 mouse thermal hyperalgesia model assessed as withdrawal latency for radiant heat at 500 pmol i.c.v by tail flick assay; type: functional; how it was run: as §1
# Mus musculus [15] = test: Selectivity ratio of ED50 for antinociceptive activity in i.t dosed normal ICR-CD1 mouse to ED50 for i.t dosed LPS-induced ICR-CD1 mouse thermal hyperalgesia model; type: functional; how it was run: as §3
# Mus musculus [16] = test: Antinociceptive activity in i.c.v dosed LPS-induced ICR-CD1 mouse thermal hyperalgesia model assessed as withdrawal latency for radiant heat by tail flick assay; type: functional; how it was run: as §1
# Mus musculus [17] = test: Toxicity in i.c.v dosed ICR-CD1 mouse at ED50 after 24 hrs; type: organism-based; conditions: in vivo, icv_or_intrathecal; how it was run: as §2
# Mus musculus [18] = test: Antinociceptive activity in i.c.v dosed normal ICR-CD1 mouse assessed as withdrawal latency for radiant heat by tail flick assay; type: functional; how it was run: as §1
# Mus musculus [19] = test: Toxicity in i.c.v dosed LPS-induced ICR-CD1 mouse thermal hyperalgesia model at ED50 after 24 hrs; type: organism-based; conditions: in vivo, icv_or_intrathecal; how it was run: as §2
# Mus musculus [20] = test: Antinociceptive activity in i.t dosed complete Freund's adjuvant-induced ICR-CD1 mouse mechanical hyperalgesia model by von Frey test; type: functional
# [21] = biological target: C-C chemokine receptor type 5 (Homo sapiens) (UniProt P51681); test: Antagonist activity at CCR5 receptor (unknown origin) expressed in HEK293 cells assessed as inhibition of CCl5-induced calcium release at 1 uM by FLIPR assay; type: functional, cell-based
# Mus musculus [22] = test: Antinociceptive activity in normal ICR-CD1 mouse assessed as withdrawal latency for radiant heat at 250 pmol, icv by tail flick assay; type: functional; how it was run: as §1
# Mus musculus [23] = organism: Mus musculus; test: Antinociceptive activity in LPS-induced ICR-CD1 mouse thermal hyperalgesia model assessed as withdrawal latency for radiant heat at 1000 pmol i.t by tail flick assay; type: functional; how it was run: as §1
# Mus musculus [24] = organism: Mus musculus; test: Antinociceptive activity in normal ICR-CD1 mouse assessed as withdrawal latency for radiant heat at 500 pmol, it by tail flick assay; type: functional; how it was run: as §1
# Mus musculus [25] = organism: Mus musculus; test: Antinociceptive activity in normal ICR-CD1 mouse assessed as withdrawal latency for radiant heat at 1000 pmol, it by tail flick assay; type: functional; how it was run: as §1
# Chain of C-C chemokine receptor type 5 (Homo sapiens) (P51681 whole entry, looked up): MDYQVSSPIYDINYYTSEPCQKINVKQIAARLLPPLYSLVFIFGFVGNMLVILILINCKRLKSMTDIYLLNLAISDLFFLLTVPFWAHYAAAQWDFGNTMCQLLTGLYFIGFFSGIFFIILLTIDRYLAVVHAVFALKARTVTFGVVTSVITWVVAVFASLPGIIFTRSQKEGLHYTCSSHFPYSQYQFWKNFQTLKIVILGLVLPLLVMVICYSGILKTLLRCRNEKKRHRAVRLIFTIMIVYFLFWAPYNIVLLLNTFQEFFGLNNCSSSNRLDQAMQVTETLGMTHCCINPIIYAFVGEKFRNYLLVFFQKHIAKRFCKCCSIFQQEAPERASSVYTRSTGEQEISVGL
SMILES,Selectivity Index (Mus musculus [1]),ED50 (Mus musculus [2]) [pmol],Activity (Mus musculus [3]),Ratio ED50 (Mus musculus [4]),ED50 (Mus musculus [5]) [pmol],MPE (Mus musculus [6]) [%],Ratio ED50 (Mus musculus [9]),Activity (Mus musculus [13]),ED50 (Mus musculus [16]) [pmol],Activity (Mus musculus [19]),also measured
Cc1ccc(N(CCCN2CCC(Cc3ccc(C(N)=O)cc3)CC2)C(=O)C2CCN(C(=O)COCC(=O)NCCCCCCCCCNC(=O)COCC(=O)N[C@H]3CC[C@@]4(O)[C@H]5Cc6ccc(O)c7c6[C@@]4(CCN5C)[C@H]3O7)CC2)cc1Cl,6.2,15.83,Non-toxic,118.62,8.43,63.1,63.98,–,–,–,MPE (Mus musculus [7]): 54.5%; MPE (Mus musculus [8]): 24%
Cc1ccc(N(CCCN2CCC(Cc3ccc(C(N)=O)cc3)CC2)C(=O)C2CCN(C(=O)COCC(=O)NCCCCCCCCCCNC(=O)COCC(=O)N[C@H]3CC[C@@]4(O)[C@H]5Cc6ccc(O)c7c6[C@@]4(CCN5C)[C@H]3O7)CC2)cc1Cl,3559,45.75,Non-toxic,–,0.01461,–,–,Non-toxic,–,–,fold change (FC) (Mus musculus [10]): 1500; MPE (Mus musculus [11]): 49.7%; Activity (Mus musculus [12]): inactive; MPE (Mus musculus [14]): 41.1%; Selectivity Index (Mus musculus [15]): 3000
Cc1ccc(N(CCCN2CCC(Cc3ccc(C(N)=O)cc3)CC2)C(=O)C2CCN(C(=O)COCC(=O)NCCNC(=O)COCC(=O)N[C@H]3CC[C@@]4(O)[C@H]5Cc6ccc(O)c7c6[C@@]4(CCN5C)[C@H]3O7)CC2)cc1Cl,4.9,32.34,Non-toxic,5.32,10.6,–,3.29,Non-toxic,56.41,Toxic,Activity (Mus musculus [17]): Toxic; ED50 (Mus musculus [18]): 106.6 pmol
CN1CC[C@]23c4c5ccc(O)c4O[C@H]2[C@@H](O)C=C[C@H]3[C@H]1C5 [MORPHINE],–,27,–,8,35,–,11,–,–,–,ED50 (Mus musculus [20]): 15 pmol
CNC(=O)COCC(=O)NCCCCCCCNC(=O)COCC(=O)N[C@H]1CC[C@@]2(O)[C@H]3Cc4ccc(O)c5c4[C@@]2(CCN3C)[C@H]1O5,–,113.3,Toxic,7.93,21.29,–,0.95,Toxic,168.9,Toxic,Activity (Mus musculus [17]): Toxic; ED50 (Mus musculus [18]): 108.2 pmol
CNC(=O)COCC(=O)N1CCC(C(=O)N(CCCN2CCC(Cc3ccc(C(N)=O)cc3)CC2)c2ccc(C)c(Cl)c2)CC1,–,–,–,–,–,–,–,–,–,–,Activity [21]: Active
Cc1ccc(N(CCCN2CCC(Cc3ccc(C(N)=O)cc3)CC2)C(=O)C2CCN(C(=O)COCC(=O)NCCCCCCCNC(=O)COCC(=O)N[C@H]3CC[C@@]4(O)[C@H]5Cc6ccc(O)c7c6[C@@]4(CCN5C)[C@H]3O7)CC2)cc1Cl,4.5,166.4,Toxic,60.68,11.41,–,1.5,Non-toxic,692.4,Toxic,MPE (Mus musculus [22]): 35.9%
CNC(=O)COCC(=O)NCCCCCCCNC(=O)COCC(=O)N1CCC(C(=O)N(CCCN2CCC(Cc3ccc(C(N)=O)cc3)CC2)c2ccc(C)c(Cl)c2)CC1,–,–,–,–,–,51.9,–,–,–,–,MPE (Mus musculus [23]): 32.4%; MPE (Mus musculus [24]): 28.1%; MPE (Mus musculus [11]): 43.9%
CC(=O)N1CCC(C(=O)N(CCCN2CCC(Cc3ccc(C(N)=O)cc3)CC2)c2ccc(C)c(Cl)c2)CC1,–,–,–,6.48,–,7.6,1,–,–,–,MPE (Mus musculus [25]): 34.2%; MPE (Mus musculus [23]): 49%; MPE (Mus musculus [7]): 26.2%; Activity [21]: Active
Cc1ccc(N(CCCN2CCC(Cc3ccc(C(N)=O)cc3)CC2)C(=O)C2CCN(C(=O)COCC(=O)NCCCCCCCCCCCCNC(=O)COCC(=O)N[C@H]3CC[C@@]4(O)[C@H]5Cc6ccc(O)c7c6[C@@]4(CCN5C)[C@H]3O7)CC2)cc1Cl,0.4,336.9,Toxic,–,122.7,55.7,2.97,Toxic,–,–,MPE (Mus musculus [7]): 27.6%
Cc1ccc(N(CCCN2CCC(Cc3ccc(C(N)=O)cc3)CC2)C(=O)C2CCN(C(=O)COCC(=O)NCCCCCNC(=O)COCC(=O)N[C@H]3CC[C@@]4(O)[C@H]5Cc6ccc(O)c7c6[C@@]4(CCN5C)[C@H]3O7)CC2)cc1Cl,4.8,370.6,Toxic,6.38,10.92,–,3.14,Non-toxic,187.1,Toxic,Activity (Mus musculus [17]): Toxic; ED50 (Mus musculus [18]): 358.2 pmol
